Data as given in ChEMBL document CHEMBL1287662, “Potent neuroprotective role of novel melatonin derivatives for management of central neuropathy induced by acrylamide in rats” (2010).
Active and inactive are the calls of the source. No cut-off for these calls is given here.

How the values were obtained:
Rattus norvegicus [1] = test: Neuroprotective activity in Sprague-Dawley rat assessed as protection against acrylamide-induced increase of LDH level at 50 mg/kg, ip administered 10 mins before acrylamide challenge for 3 days per week for 3 weeks by spectrofluorometrically (reference value: 67%); conditions: route intraperitoneal
Rattus norvegicus [2] = test: Neuroprotective activity in Sprague-Dawley rat assessed as protection against acrylamide-induced decrease of superoxide dismutase level at 50 mg/kg, ip administered 10 mins before acrylamide challenge for 3 days per week for 3 weeks by spectrofluorometrically (reference value: -32%); design: scale not given: the % may be the effect or the level left; conditions: route intraperitoneal
Rattus norvegicus [3] = test: Neuroprotective activity in Sprague-Dawley rat assessed as protection against acrylamide-induced decrease in noradrenaline level at 50 mg/kg, ip administered 10 mins before acrylamide challenge for 3 days per week […] by ELISA (reference value: -21%); assay type: functional; design: scale not given: the % may be the effect or the level left; conditions: route intraperitoneal
Rattus norvegicus [4] = test: Neuroprotective activity in Sprague-Dawley rat assessed as protection against acrylamide-induced decrease of creatine kinase level at 50 mg/kg, ip administered 10 mins before acrylamide challenge for 3 days per week for 3 weeks by spectrofluorometrically (reference value: -73%); design: scale not given: the % may be the effect or the level left; conditions: route intraperitoneal
Rattus norvegicus [5] = test: Neuroprotective activity in Sprague-Dawley rat assessed as protection against acrylamide-induced decrease of glutathione peroxidase level at 50 mg/kg, ip administered 10 mins before acrylamide challenge for 3 days per week for 3 weeks by spectrofluorometrically (reference value: -43%); design: scale not given: the % may be the effect or the level left; conditions: route intraperitoneal
Rattus norvegicus [6] = test: Neuroprotective activity in Sprague-Dawley rat assessed as protection against acrylamide-induced decrease in adrenaline level at 50 mg/kg, ip administered 10 mins before acrylamide challenge for 3 days per week […] by ELISA (reference value: -40%); assay type: functional; design: scale not given: the % may be the effect or the level left; conditions: route intraperitoneal
Rattus norvegicus [7] = test: Neuroprotective activity in Sprague-Dawley rat assessed as protection against acrylamide-induced decrease in dopamine level at 50 mg/kg, ip administered 10 mins before acrylamide challenge for 3 days per week […] by spectrofluorometrically (reference value: -16%); assay type: functional; design: scale not given: the % may be the effect or the level left; conditions: route intraperitoneal
Rattus norvegicus [8] = test: Neuroprotective activity in Sprague-Dawley rat assessed as protection against acrylamide-induced decrease of glutathione level at 50 mg/kg, ip administered 10 mins before acrylamide challenge for 3 days per week […] by spectrofluorometrically (reference value: -27%); assay type: functional; design: scale not given: the % may be the effect or the level left; conditions: route intraperitoneal
Rattus norvegicus [9] = test: Neuroprotective activity in Sprague-Dawley rat assessed as protection against acrylamide-induced increase of malondialdehyde level at 50 mg/kg, ip administered 10 mins before acrylamide challenge for 3 days per week […] by spectrofluorometrically (reference value: 31%); assay type: functional; conditions: route intraperitoneal
Rattus norvegicus [10] = test: Neuroprotective activity in Sprague-Dawley rat assessed as protection against acrylamide-induced neuronal damage at 50 mg/kg, ip administered 10 mins before acrylamide challenge for 3 days per week for 2 weeks by histopathology analysis; assay type: functional, organism-based; design: dose 50 mg/kg; conditions: in the assay text read “for 3 weeks” for “for 2 weeks”
How it was run: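 Rats (n = 10 per group) given agent at 50 mg/kg i.p. in 2% Tween 10 min before ACR at 50 mg/kg i.p., 3 days/week for 3 weeks. Brain tissue examined by light photomicrography for neuronal morphology (dark neurons, chromatin clumping, vacuoles), compared with control and ACR-only rats.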

In the case of `COc1ccc2c(c1)c(CCNC(C)=O)c1sc(-c3c(C(C)=O)nn(-c4ccccc4)c3N)nn12`, the Activity (Rattus norvegicus [1]) is reported as -45%, the Activity (Rattus norvegicus [2]) is reported as 65% and the Activity (Rattus norvegicus [3]) is reported as 14%. It also gave an Activity (Rattus norvegicus [4]) of 6%, an Activity (Rattus norvegicus [5]) of 5% and an Activity (Rattus norvegicus [6]) of 60%. For the same molecule, the Activity (Rattus norvegicus [7]) was 10%, the Activity (Rattus norvegicus [8]) was 27% and the Activity (Rattus norvegicus [9]) was -19%.

`COc1ccc2c(c1)c(CCNC(C)=O)cn2-c1c[nH]nc1-c1ccccc1` showed an Activity (Rattus norvegicus [1]) of -40%, an Activity (Rattus norvegicus [2]) of 41% and an Activity (Rattus norvegicus [3]) of 11%. The Activity (Rattus norvegicus [4]) was 6%, the Activity (Rattus norvegicus [5]) was 3% and the Activity (Rattus norvegicus [6]) was 60%. The Activity (Rattus norvegicus [7]) was 3%, the Activity (Rattus norvegicus [8]) was 9% and the Activity (Rattus norvegicus [9]) was -17%.

In the case of `COc1ccc2[nH]cc(CCNC(C)=O)c2c1` [MELATONIN], the Activity (Rattus norvegicus [1]) is reported as -65%, the Activity (Rattus norvegicus [10]) is reported as “Active” and the Activity (Rattus norvegicus [2]) is reported as 135%. The Activity (Rattus norvegicus [3]) was 32%, the Activity (Rattus norvegicus [4]) was 59% and the Activity (Rattus norvegicus [5]) was 38%. It also gave an Activity (Rattus norvegicus [6]) of 67%, an Activity (Rattus norvegicus [7]) of 33% and an Activity (Rattus norvegicus [8]) of 82%. The Activity (Rattus norvegicus [9]) was -22%.

`COc1ccc2c(c1)c(CCNC(C)=O)c1sc(C3=C(c4ccccc4)CC(=N)C(C#N)=C3N)nn12` was tested, and the Activity (Rattus norvegicus [1]) was -47%, the Activity (Rattus norvegicus [2]) was 71% and the Activity (Rattus norvegicus [3]) was 28%. For the same molecule, the Activity (Rattus norvegicus [4]) was 18%, the Activity (Rattus norvegicus [5]) was 8% and the Activity (Rattus norvegicus [6]) was 63%. The Activity (Rattus norvegicus [7]) was 11%, the Activity (Rattus norvegicus [8]) was 27% and the Activity (Rattus norvegicus [9]) was -20%.

In the case of `COc1ccc2c(c1)c(CCNC(C)=O)cn2CN1CCOCC1`, the Activity (Rattus norvegicus [1]) is reported as -55%, the Activity (Rattus norvegicus [2]) is reported as 77% and the Activity (Rattus norvegicus [3]) is reported as 28%. The Activity (Rattus norvegicus [4]) was 30%, the Activity (Rattus norvegicus [5]) was 11% and the Activity (Rattus norvegicus [6]) was 65%. For the same molecule, the Activity (Rattus norvegicus [7]) was 19%, the Activity (Rattus norvegicus [8]) was 27% and the Activity (Rattus norvegicus [9]) was -21%.
